Source: ChEMBL document CHEMBL3259519, “Targeting triple-negative breast cancer cells with 6,7-bis(hydroxymethyl)-1H,3H-pyrrolo[1,2-c]thiazoles” (Eur J Med Chem, 2014)
pIC50: −log10 of the molar value. The source made the active and inactive calls. The calls are words filed in the database; no cut-off is given here.

How the values were obtained:
MCF7 [1] = experiment: Cell cycle arrest in human MCF7 cells expressing ER and BRCA2 assessed as decrease in accumulation at G0/G1 phase at IC50 after 48 hrs by propidium staining-based FACS analysis; type: functional
Method in brief: (§1)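 2x10^6 cells were attached overnight, then exposed to IC50 for 48 h (DMSO 0.1%). They were fixed in ice-cold 70% ethanol for 30 min in the dark, PBS-washed and stained with PI/RNase for 15 min at RT. Flow cytometry used 488 nm excitation and a 585/42 filter. Sub-G0, G0/G1, S and G2/M fractions were reported as mean ± SD (n≥5).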

HCC1806 [2] = experiment: Induction of apoptosis in triple negative ER, PR, HER2-deficient human HCC1806 cells assessed as increase of necrotic cells at IC50 after 48 hrs by Annexin V/propidium iodide staining-based flow cytometry relative to control; type: functional, cell-based
Method in brief: (§2)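 2x10^6 cells were attached overnight, then given IC50 for 48 h (DMSO 0.1%). PBS-washed cells were stained with Annexin V-FITC and PI in binding buffer for 15 min at 4 °C in the dark. Flow cytometry used 488 nm excitation. Cells were gated as viable, apoptotic, late apoptotic/necrotic or necrotic, reported as mean ± SD (n≥5).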

MCF7 [3] = experiment: Induction of apoptosis in human MCF7 cells expressing ER and BRCA2 assessed as early apoptotic cells at IC50 after 48 hrs by Annexin V/propidium iodide staining-based flow cytometry relative to control; type: functional, cell-based; method in brief: as §2
MCF7 [4] = experiment: Antiproliferative activity against human MCF7 cells expressing ER and BRCA2 assessed as growth inhibition after 24 hrs by MTT assay; type: functional, cell-based; conditions: MCF7, 24 h
Method in brief: (§3)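 Cells were seeded at 2x10^4/well and left to attach overnight. Compounds in DMSO were diluted in medium and applied for 24, 48, 72 or 96 h. Cells were then PBS-washed and given 0.5 mg/mL MTT (pH 7.4) at 37 °C for 4 h. Formazan was dissolved in acid isopropanol. IC50 came from dose-response curves by exponential decay fitting (r2>0.9), with 95% CI.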

HCC1954 [5] = experiment: Antiproliferative activity against human HCC1954 cells expressing HER2 assessed as growth inhibition after 48 hrs by MTT assay; type: functional, cell-based; conditions: HCC1954, 48 h; method in brief: as §3
MCF7 [6] = experiment: Induction of apoptosis in human MCF7 cells expressing ER and BRCA2 assessed as increase of necrotic cells at IC50 after 48 hrs by Annexin V/propidium iodide staining-based flow cytometry relative to control; type: functional, cell-based; method in brief: as §2
MCF7 [7] = experiment: Antiproliferative activity against human MCF7 cells expressing ER and BRCA2 assessed as growth inhibition after 72 hrs by MTT assay; type: functional, cell-based; conditions: MCF7, 72 h; method in brief: as §3
HCC1806 [8] = experiment: Cytotoxicity against ER, PR, HER2-deficient human HCC1806 cells as reduction of survival factor at IC50 incubated for 48 hrs measured after 12 days by crystal violet staining-based clonogenic assay; type: functional
HCC1806 [9] = experiment: Cell cycle arrest in ER, PR, HER2-deficient human HCC1806 cells as accumulation at pre-G0 phase phase at IC50 after 48 hrs by propidium staining-based FACS analysis; type: functional; method in brief: as §1
MCF7 [10] = experiment: Cell cycle arrest in human MCF7 cells expressing ER and BRCA2 assessed as increase in accumulation at S phase at IC50 after 48 hrs by propidium staining-based FACS analysis; type: functional; method in brief: as §1
HCC1806 [11] = experiment: Induction of apoptosis in triple negative ER, PR, HER2-deficient human HCC1806 cells assessed as reduction of long term cell survival at IC50 after 48 hrs by clonogenic assay relative to control
MCF7 [12] = experiment: Antiproliferative activity against human MCF7 cells expressing ER and BRCA2 assessed as growth inhibition after 48 hrs by MTT assay; type: functional, cell-based; conditions: MCF7, 48 h; method in brief: as §3
HCC1806 [13] = experiment: Antiproliferative activity against ER, PR, HER2-deficient human HCC1806 cells as growth inhibition after 96 hrs by MTT assay; type: functional, cell-based; conditions: HCC1806, 96 h; method in brief: as §3
MCF7 [14] = experiment: Induction of DNA strand break in human MCF7 cells expressing ER and BRCA2 at 3 x IC50 after 48 hrs by alkaline comet assay; type: functional, cell-based
Method in brief: (§4)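 5x10^5 cells got IC50 or 3x IC50 for 48 h (DMSO 0.1%); H2O2-treated cells served as positive control. Cells in 1% low-melt agarose went onto slides precoated with normal-melt agarose. Slides were lysed overnight in alkaline buffer (2.5 M NaCl, EDTA, Tris, DMSO, Triton X-100). Electrophoresis ran in 300 mM NaOH/1 mM EDTA (pH>13) at 25 V for 15 min. Slides were neutralized in Tris pH 7.4 and stained with 25 µg/mL ethidium bromide for fluorescence microscopy.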

HCC1954 [15] = experiment: Antiproliferative activity against human HCC1954 cells expressing HER2 assessed as growth inhibition after 72 hrs by MTT assay; type: functional, cell-based; conditions: HCC1954, 72 h; method in brief: as §3
MCF7 [16] = experiment: Cytotoxicity against human MCF7 cells expressing ER and BRCA2 assessed as reduction of total protein content at IC50 after 48 hrs by SRB assay relative to control; type: functional; set-up: scale not given: the % may be the effect or the level left
HCC1806 [17] = experiment: Induction of apoptosis in ER, PR, HER2-deficient human HCC1806 cells as increase in Bax/Bcl2 expression ratio at IC50 after 48 hrs by flow cytometry relative to control
HCC1806 [18] = experiment: Induction of DNA strand break in ER, PR, HER2-deficient human HCC1806 cells at IC50 after 48 hrs by alkaline comet assay; type: functional, cell-based; method in brief: as §4
MCF7 [19] = experiment: Induction of apoptosis in human MCF7 cells expressing ER and BRCA2 assessed as increase in p53 expression at IC50 after 48 hrs by Western blotting analysis relative to control; type: functional, cell-based
Method in brief: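 Cells were treated with IC50 for 48 h and lysed on ice in RIPA with protease inhibitors, then sonicated and centrifuged. Protein was quantified by BCA and separated on 10% SDS-PAGE, then transferred and blocked with 4% BSA/TBS-T. Blots were probed overnight at 4 °C with anti-p53 (DO7) and actin, then anti-mouse secondary. ECF fluorescence was scanned and quantified.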

HCC1806 [20] = experiment: Induction of DNA strand break in ER, PR, HER2-deficient human HCC1806 cells at 3 x IC50 after 48 hrs by alkaline comet assay; type: functional, cell-based; method in brief: as §4
MCF7 [21] = experiment: Cell cycle arrest in human MCF7 cells expressing ER and BRCA2 assessed as blockade at G2/M phase at IC50 after 48 hrs by propidium staining-based FACS analysis; type: functional; method in brief: as §1
MCF7 [22] = experiment: Induction of apoptosis in human MCF7 cells expressing ER and BRCA2 assessed as increase in Bax/Bcl2 expression ratio at IC50 after 48 hrs by flow cytometry relative to control
HCC1806 [23] = experiment: Induction of apoptosis in triple negative ER, PR, HER2-deficient human HCC1806 cells assessed as increase of late apoptotic/nectrotic cells at IC50 after 48 hrs by Annexin V/propidium iodide staining-based flow cytometry relative to control; type: functional, cell-based; method in brief: as §2
HCC1806 [24] = experiment: Cytotoxicity against ER, PR, HER2-deficient human HCC1806 cells as reduction of total protein content at IC50 incubated for 48 hrs by SRB assay relative to control; type: functional; set-up: scale not given: the % may be the effect or the level left
MCF7 [25] = experiment: Induction of DNA strand break in human MCF7 cells expressing ER and BRCA2 at IC50 after 48 hrs by alkaline comet assay; type: functional, cell-based; method in brief: as §4
MCF7 [26] = experiment: Induction of apoptosis in human MCF7 cells expressing ER and BRCA2 assessed as increase of late apoptotic/nectrotic cells at IC50 after 48 hrs by Annexin V/propidium iodide staining-based flow cytometry relative to control; type: functional, cell-based; method in brief: as §2
HCC1954 [27] = experiment: Antiproliferative activity against human HCC1954 cells expressing HER2 assessed as growth inhibition after 96 hrs by MTT assay; type: functional, cell-based; conditions: HCC1954, 96 h; method in brief: as §3
MCF7 [28] = experiment: Antiproliferative activity against human MCF7 cells expressing ER and BRCA2 assessed as growth inhibition after 96 hrs by MTT assay; type: functional, cell-based; conditions: MCF7, 96 h; method in brief: as §3
MCF7 [29] = experiment: Cytotoxicity against human MCF7 cells expressing ER and BRCA2 assessed as reduction of survival factor at IC50 incubated for 48 hrs measured after 12 days by crystal violet staining-based clonogenic assay; type: functional, cell-based
HCC1806 [30] = experiment: Induction of apoptosis in triple negative ER, PR, HER2-deficient human HCC1806 cells assessed as decrease of viable cells at IC50 after 48 hrs by Annexin V/propidium iodide staining-based flow cytometry relative to control; type: functional; method in brief: as §2
HCC1806 [31] = experiment: Cell cycle arrest in ER, PR, HER2-deficient human HCC1806 cells as decrease in accumulation at G0/G1 phase at IC50 after 48 hrs by propidium staining-based FACS analysis; type: functional; method in brief: as §1
HCC1806 [32] = experiment: Antiproliferative activity against ER, PR, HER2-deficient human HCC1806 cells as growth inhibition after 24 hrs by MTT assay; type: functional, cell-based; conditions: HCC1806, 24 h; method in brief: as §3
HCC1806 [33] = experiment: Antiproliferative activity against ER, PR, HER2-deficient human HCC1806 cells as growth inhibition after 72 hrs by MTT assay; type: functional, cell-based; conditions: HCC1806, 72 h; method in brief: as §3
HCC1954 [34] = experiment: Antiproliferative activity against human HCC1954 cells expressing HER2 assessed as growth inhibition after 24 hrs by MTT assay; type: functional, cell-based; conditions: HCC1954, 24 h; method in brief: as §3
HCC1806 [35] = experiment: Cell cycle arrest in ER, PR, HER2-deficient human HCC1806 cells as accumulation at S phase at IC50 after 48 hrs by propidium staining-based FACS analysis; type: functional; method in brief: as §1
MCF7 [36] = experiment: Induction of apoptosis in human MCF7 cells expressing ER and BRCA2 assessed as decrease in viable cells at IC50 after 48 hrs by Annexin V/propidium iodide staining-based flow cytometry relative to control; type: functional; method in brief: as §2
HCC1806 [37] = experiment: Antiproliferative activity against ER, PR, HER2-deficient human HCC1806 cells as growth inhibition after 48 hrs by MTT assay; type: functional, cell-based; conditions: HCC1806, 48 h; method in brief: as §3

Cc1c(CO)c(CO)c2n1[C@@H](c1ccc(O)cc1)SC2 was tested, and the Activity (MCF7 [1]) was “Active”, the Activity (HCC1806 [2]) was “Active” and the Activity (MCF7 [3]) was “Active”. The pIC50 (MCF7 [4]) was under 4.00, the pIC50 (HCC1954 [5]) was 4.18 and the Activity (MCF7 [6]) was “Active”. The pIC50 (MCF7 [7]) was 4.27, the Activity (HCC1806 [8]) was under 2% and the Activity (HCC1806 [9]) was “Active”. The Activity (MCF7 [10]) was “Active”, the Activity (HCC1806 [11]) was 1.4% and the pIC50 (MCF7 [12]) was 4.06. The pIC50 (HCC1806 [13]) was 5.27, the Activity (MCF7 [14]) was “Active” and the pIC50 (HCC1954 [15]) was 4.33. The Activity (MCF7 [16]) was 15.4%, the Activity (HCC1806 [17]) was “Active” and the Activity (HCC1806 [18]) was “Active”. For the same molecule, the Activity (MCF7 [19]) was “Active”, the Activity (HCC1806 [20]) was “Active” and the Activity (MCF7 [21]) was “inactive”. The Activity (MCF7 [22]) was “Active”, the Activity (HCC1806 [23]) was “Active” and the Activity (HCC1806 [24]) was 50%. For the same molecule, the Activity (MCF7 [25]) was “Active”, the Activity (MCF7 [26]) was “Active” and the pIC50 (HCC1954 [27]) was 4.56. For the same molecule, the pIC50 (MCF7 [28]) was 4.53, the Activity (MCF7 [29]) was “Active” and the Activity (HCC1806 [30]) was “Active”. For the same molecule, the Activity (HCC1806 [31]) was “Active”, the pIC50 (HCC1806 [32]) was 4.10 and the pIC50 (HCC1806 [33]) was 4.92. The pIC50 (HCC1954 [34]) was under 4.00, the Activity (HCC1806 [35]) was “Active” and the Activity (MCF7 [36]) was 21.4%. For the same molecule, the pIC50 (HCC1806 [37]) was 4.58.
In the case of COc1ccc([C@H]2SCc3c(CO)c(CO)c(C)n32)cc1, the pIC50 (MCF7 [4]) was under 4.00, the pIC50 (HCC1954 [5]) was 4.07 and the pIC50 (MCF7 [7]) was 4.49. The pIC50 (MCF7 [12]) was 4.33, the pIC50 (HCC1806 [13]) was 4.91 and the pIC50 (HCC1954 [15]) was 4.25. For the same molecule, the pIC50 (HCC1954 [27]) was 4.72, the pIC50 (MCF7 [28]) was 5.18 and the pIC50 (HCC1806 [32]) was 4.05. For the same molecule, the pIC50 (HCC1806 [33]) was 4.71, the pIC50 (HCC1954 [34]) was under 4.00 and the pIC50 (HCC1806 [37]) was 4.55.
